Assays:
Single ascending dose = format: in vivo, human; conditions: for Tmax / AUC(0-inf) / AUC(0-t) / Cmax: both, human, plasma, po
Outline: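 Healthy subjects received one oral immediate-release capsule dose of test compound (30–200 µg) or placebo, with food withheld 1 h after dosing. K₂EDTA blood was drawn pre-dose, at 0.25–120 h, then every 24 h through Day 14. Samples were chilled, centrifuged and frozen at –20 ℃. Plasma was assayed by LC-MS/MS (0.03–15.0 ng/mL). Noncompartmental, linear-trapezoidal parameters are reported as mean (SD), with Tmax as median (min–max).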

[1] = system: prostacyclin (IP) receptor; conditions: cited from earlier work
[2] = system: rat monocrotaline model of PAH; conditions: oral; cited from earlier work
healthy subjects = test: Multiple ascending dose; format: in vivo, human; conditions: for Abdominal distention, subjects (%) / Abdominal pain, subjects (%) / Acne, subjects (%) / Application site dermatitis, subjects (%) / Arthralgia, subjects (%) / Asthenia, subjects (%) / Back pain, subjects (%) / Chapped lips, subjects (%) / Chest pain, subjects (%) / Chromaturia, subjects (%) / Constipation, subjects (%) / Decreased appetite, subjects (%) / Dermatitis contact, subjects (%) / Diarrhea, subjects (%) / Dizziness, subjects (%) / Dry mouth, subjects (%) / Eructation, subjects (%) / Fatigue, subjects (%) / Feeling hot, subjects (%) / Flatulence, subjects (%) / Flushing, subjects (%) / Headache, subjects (%) / Hordeolum, subjects (%) / Muscle tightness, subjects (%) / Muscular weakness, subjects (%) / Myalgia, subjects (%) / Nausea, subjects (%) / Non-cardiac chest pain, subjects (%) / Number of AEs reported / Ocular hyperemia, subjects (%) / Oropharyngeal pain, subjects (%) / Pain in extremity, subjects (%) / Pain in jaw, subjects (%) / Palpitations, subjects (%) / Paraesthesia, subjects (%) / Pruritus, subjects (%) / Restless leg syndrome, subjects (%) / Somnolence, subjects (%) / Total (%) subjects with at least one AE / Total (%) subjects with at least one SAE / Tremor, subjects (%) / Vomiting, subjects (%): all dose levels, n = 20
Outline: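 Subjects on test compound or placebo were domiciled up to 31 days (QD Cohorts 1–2) or 34 days (BID Cohort 3), with a 48-h drug-free follow-up. Monitoring at multiple time points covered adverse events, vital signs, 12-lead ECG with intensive ECG monitoring in all cohorts, and safety labs (serum chemistry, hematology, urinalysis). Data were summarized descriptively by treatment group.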

plasma protein = conditions: animals and humans; cited from earlier work
[3] = cited from earlier work

SMILES: O=C(O)COC[C@H]1CC[C@H](COC(=O)N(c2ccccc2)c2ccc(Cl)cc2)CC1 [ralinepag]
- Tmax (Single ascending dose): 1 to 1.5 h
- AUC(0-inf) (Single ascending dose; 30 ug): 17.3 ng·h/mL
- AUC(0-t) (Single ascending dose; 30 ug): 15.9 ng·h/mL
- Cmax (Single ascending dose; 30 ug): 0.949 ng/mL
- Tmax (Single ascending dose; 30 ug): 1 h
- AUC(0-inf) (Single ascending dose; 50 ug): 22.8 ng·h/mL
- AUC(0-t) (Single ascending dose; 50 ug): 21.5 ng·h/mL
- Cmax (Single ascending dose; 50 ug): 1.49 ng/mL
- Tmax (Single ascending dose; 50 ug): 1.25 h
- AUC(0-inf) (Single ascending dose; 100 ug): 42.6 ng·h/mL
- AUC(0-t) (Single ascending dose; 100 ug): 41.2 ng·h/mL
- Cmax (Single ascending dose; 100 ug): 2.65 ng/mL
- Tmax (Single ascending dose; 100 ug): 1.5 h
- AUC(0-inf) (Single ascending dose; 200 ug): 103 ng·h/mL
- AUC(0-t) (Single ascending dose; 200 ug): 101 ng·h/mL
- Cmax (Single ascending dose; 200 ug): 6.17 ng/mL
- Tmax (Single ascending dose; 200 ug): 1.25 h
- Dose proportionality of Cmax and AUC (Single ascending dose; single doses from 30 to 200 µg): approximately dose proportional
- Maximal cAMP stimulation (efficacy percentage relative to iloprost) [1]: 67%
- Type of IP receptor agonism [1]: strong partial agonist
- Functional potency relative to ACT-333679 ([1]; greater potency than selexipag active metabolite): 6–8 fold
- Efficacy in rat monocrotaline model of PAH [2]: dose-dependent oral efficacy
- Abdominal distention, subjects (%) (healthy subjects; Cohort 3, BID): 0
- Abdominal pain, subjects (%) (healthy subjects; Cohort 3, BID): 4 (20%)
- Acne, subjects (%) (healthy subjects; Cohort 3, BID): 2 (10%)
- Application site dermatitis, subjects (%) (healthy subjects; Cohort 3, BID): 0
- Arthralgia, subjects (%) (healthy subjects; Cohort 3, BID): 9 (45%)
- Asthenia, subjects (%) (healthy subjects; Cohort 3, BID): 0
- Back pain, subjects (%) (healthy subjects; Cohort 3, BID): 2 (10%)
- Chapped lips, subjects (%) (healthy subjects; Cohort 3, BID): 2 (10%)
- Chest pain, subjects (%) (healthy subjects; Cohort 3, BID): 1 (5%)
- Chromaturia, subjects (%) (healthy subjects; Cohort 3, BID): 2 (10%)
- Constipation, subjects (%) (healthy subjects; Cohort 3, BID): 1 (5%)
- Decreased appetite, subjects (%) (healthy subjects; Cohort 3, BID): 1 (5.0%)
- Dermatitis contact, subjects (%) (healthy subjects; Cohort 3, BID): 2 (10%)
- Diarrhea, subjects (%) (healthy subjects; Cohort 3, BID): 7 (35%)
- Dizziness, subjects (%) (healthy subjects; Cohort 3, BID): 9 (45%)
- Dry mouth, subjects (%) (healthy subjects; Cohort 3, BID): 2 (10%)
- Eructation, subjects (%) (healthy subjects; Cohort 3, BID): 0
- Fatigue, subjects (%) (healthy subjects; Cohort 3, BID): 3 (15%)
- Feeling hot, subjects (%) (healthy subjects; Cohort 3, BID): 2 (10%)
- Flatulence, subjects (%) (healthy subjects; Cohort 3, BID): 0
- Flushing, subjects (%) (healthy subjects; Cohort 3, BID): 3 (15%)
- Headache, subjects (%) (healthy subjects; Cohort 3, BID): 17 (85%)
- Hordeolum, subjects (%) (healthy subjects; Cohort 3, BID): 0
- Muscle tightness, subjects (%) (healthy subjects; Cohort 3, BID): 2 (10%)
- Muscular weakness, subjects (%) (healthy subjects; Cohort 3, BID): 2 (10%)
- Myalgia, subjects (%) (healthy subjects; Cohort 3, BID): 9 (45%)
- Nausea, subjects (%) (healthy subjects; Cohort 3, BID): 9 (45%)
- Non-cardiac chest pain, subjects (%) (healthy subjects; Cohort 3, BID): 0
- Number of AEs reported (healthy subjects; Cohort 3, BID): 196
- Ocular hyperemia, subjects (%) (healthy subjects; Cohort 3, BID): 3 (15%)
- Oropharyngeal pain, subjects (%) (healthy subjects; Cohort 3, BID): 1 (5%)
- Pain in extremity, subjects (%) (healthy subjects; Cohort 3, BID): 0
- Pain in jaw, subjects (%) (healthy subjects; Cohort 3, BID): 13 (65%)
- Palpitations, subjects (%) (healthy subjects; Cohort 3, BID): 5 (25%)
- Paraesthesia, subjects (%) (healthy subjects; Cohort 3, BID): 4 (20%)
- Pruritus, subjects (%) (healthy subjects; Cohort 3, BID): 2 (10%)
- Restless leg syndrome, subjects (%) (healthy subjects; Cohort 3, BID): 2 (10%)
- Somnolence, subjects (%) (healthy subjects; Cohort 3, BID): 2 (10%)
- Total (%) subjects with at least one AE (healthy subjects; Cohort 3, BID): 19 (95.0%)
- Total (%) subjects with at least one SAE (healthy subjects; Cohort 3, BID): 0 (0%)
- Tremor, subjects (%) (healthy subjects; Cohort 3, BID): 1 (5.0%)
- Vomiting, subjects (%) (healthy subjects; Cohort 3, BID): 3 (15%)
- Abdominal distention, subjects (%) (healthy subjects; Cohorts 1 and 2, QD): 2 (10%)
- Abdominal pain, subjects (%) (healthy subjects; Cohorts 1 and 2, QD): 6 (30%)
- Acne, subjects (%) (healthy subjects; Cohorts 1 and 2, QD): 0
- Application site dermatitis, subjects (%) (healthy subjects; Cohorts 1 and 2, QD): 6 (30%)
- Arthralgia, subjects (%) (healthy subjects; Cohorts 1 and 2, QD): 0
- Asthenia, subjects (%) (healthy subjects; Cohorts 1 and 2, QD): 2 (10%)
- Back pain, subjects (%) (healthy subjects; Cohorts 1 and 2, QD): 1 (5%)
- Chapped lips, subjects (%) (healthy subjects; Cohorts 1 and 2, QD): 0
- Chest pain, subjects (%) (healthy subjects; Cohorts 1 and 2, QD): 1 (5%)
- Chromaturia, subjects (%) (healthy subjects; Cohorts 1 and 2, QD): 0
- Constipation, subjects (%) (healthy subjects; Cohorts 1 and 2, QD): 6 (30%)
- Decreased appetite, subjects (%) (healthy subjects; Cohorts 1 and 2, QD): 4 (20%)
- Dermatitis contact, subjects (%) (healthy subjects; Cohorts 1 and 2, QD): 0
- Diarrhea, subjects (%) (healthy subjects; Cohorts 1 and 2, QD): 5 (25%)
- Dizziness, subjects (%) (healthy subjects; Cohorts 1 and 2, QD): 5 (25%)
- Dry mouth, subjects (%) (healthy subjects; Cohorts 1 and 2, QD): 0
- Eructation, subjects (%) (healthy subjects; Cohorts 1 and 2, QD): 3 (15%)
- Fatigue, subjects (%) (healthy subjects; Cohorts 1 and 2, QD): 2 (10%)
- Feeling hot, subjects (%) (healthy subjects; Cohorts 1 and 2, QD): 2 (10%)
- Flatulence, subjects (%) (healthy subjects; Cohorts 1 and 2, QD): 2 (10%)
- Flushing, subjects (%) (healthy subjects; Cohorts 1 and 2, QD): 7(35%)
- Headache, subjects (%) (healthy subjects; Cohorts 1 and 2, QD): 19 (95%)
- Hordeolum, subjects (%) (healthy subjects; Cohorts 1 and 2, QD): 3 (15%)
- Muscle tightness, subjects (%) (healthy subjects; Cohorts 1 and 2, QD): 0
- Muscular weakness, subjects (%) (healthy subjects; Cohorts 1 and 2, QD): 1 (5%)
- Myalgia, subjects (%) (healthy subjects; Cohorts 1 and 2, QD): 6 (30%)
- Nausea, subjects (%) (healthy subjects; Cohorts 1 and 2, QD): 17 (85%)
- Non-cardiac chest pain, subjects (%) (healthy subjects; Cohorts 1 and 2, QD): 2 (10%)
- Number of AEs reported (healthy subjects; Cohorts 1 and 2, QD): 230
- Ocular hyperemia, subjects (%) (healthy subjects; Cohorts 1 and 2, QD): 0
- Oropharyngeal pain, subjects (%) (healthy subjects; Cohorts 1 and 2, QD): 2(10%)
- Pain in extremity, subjects (%) (healthy subjects; Cohorts 1 and 2, QD): 3 (15%)
- Pain in jaw, subjects (%) (healthy subjects; Cohorts 1 and 2, QD): 13 (65%)
- Palpitations, subjects (%) (healthy subjects; Cohorts 1 and 2, QD): 4 (20%)
- Paraesthesia, subjects (%) (healthy subjects; Cohorts 1 and 2, QD): 1 (5%)
- Pruritus, subjects (%) (healthy subjects; Cohorts 1 and 2, QD): 1 (5.0%)
- Restless leg syndrome, subjects (%) (healthy subjects; Cohorts 1 and 2, QD): 1 (5%)
- Somnolence, subjects (%) (healthy subjects; Cohorts 1 and 2, QD): 3 (15%)
- Total (%) subjects with at least one AE (healthy subjects; Cohorts 1 and 2, QD): 20 (100%)
- Total (%) subjects with at least one SAE (healthy subjects; Cohorts 1 and 2, QD): 1 (5.0%)
- Tremor, subjects (%) (healthy subjects; Cohorts 1 and 2, QD): 2 (10%)
- Vomiting, subjects (%) (healthy subjects; Cohorts 1 and 2, QD): 12 (60%)
- Subjects withdrawn from the study due to AEs (healthy subjects; Cohorts 1 and 2, receiving ralinepag): three
- Tolerability versus dose (healthy subjects; QD (up to 400 µg) or BID (up to 70 µg) dosing): tolerability decreasing with increasing dose
- QT prolongation (12-lead Holter ECG, high-precision QT analysis) (healthy subjects; QD and BID dose ranges evaluated): not likely to be associated with QT prolongation
- Serious adverse event (healthy subjects; one subject, 50 µg QD, Cohort 2, possibly related to study medication): SAE of atrial fibrillation considered moderate in intensity
- Plasma protein binding (plasma protein): ~99%
- Enterohepatic recirculation ([3]; animals): observed
- Oral bioavailability ([3]; mouse, rat, dog, and monkey): moderate to high
